Screening results (PubChem)
Sampled rows, rich in hits. Any-hit rate of the full collection: about 2.6%.
LMPTP inh: LMPTP phosphatase inhibitors, primary screen, biochemical, fluorescence intensity, uHTS. inhibition, % at 20 µM. actives 0.22% (n = 360,000). recombinant LMPTP-A, OMFP fluorogenic substrate. AID 651560, 2012. Low molecular weight phosphotyrosine protein phosphatase (Homo sapiens), P24666;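 active means compounds that cut the enzyme signal by at least half of the control window in the single-dose screen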;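 further: plate controls were DMSO wells with enzyme plus substrate for no effect and substrate without enzyme for full effect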
Target sequence (P24666 whole entry, looked up): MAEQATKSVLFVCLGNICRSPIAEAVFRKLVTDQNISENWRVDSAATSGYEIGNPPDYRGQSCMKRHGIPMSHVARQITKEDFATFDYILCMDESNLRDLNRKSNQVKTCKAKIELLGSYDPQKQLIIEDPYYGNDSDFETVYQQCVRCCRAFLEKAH
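Test system: LMPTP-A phosphatase enzyme; input: 0.625 nM LMPTP-A final; reagent: OMFP substrate, 400 µM final; compound dosing: 20 µM single dose, 3% DMSO; incubation: 50 min dark incubation at room temperature; measured by: endpoint fluorescence intensity from OMFP dephosphorylation; measure: % inhibition relative to no-enzyme and uninhibited control wells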
NadD inh: inhibitors of S. aureus NadD, primary screen, biochemical, colorimetric, uHTS. purified NadD enzyme, colorimetric absorbance read-out. inhibition, % at 20 µM. actives 0.78% (n = 360,000); in the data active means inhibition above about 26%
rCAG RNA binder: binders of r(CAG) RNA repeats, primary screen, biochemical, fluorescence; inhibition, % at 3 µM; actives 1.3% (n = 370,000); r(CAG) RNA repeat, TO-PRO-1 dye displacement fluorescence; AID 651821, 2012;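 active means inhibition above the plate cutoff, the mean of all test compounds on that plate plus 3 SD, cut at about 35% in these data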;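 further: 0% = DMSO alone and 100% = 100 µM mitoxantrone as full dye displacement; higher means more dye released from RNA so lower well fluorescence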
STEP block: STEP phosphatase inhibitors, primary screen, biochemical, fluorescence intensity, uHTS; recombinant STEP, OMFP fluorogenic substrate; actives 0.25% (n = 360,000); inhibition, % at 20 µM; AID 588621, 2011;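 active means inhibition at 20 µM, scaled per plate between control wells, above about 37%, limit read from the data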;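 further: 0% = DMSO with enzyme and substrate and 100% = substrate only without enzyme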
Target sequence (P54829 whole entry, looked up): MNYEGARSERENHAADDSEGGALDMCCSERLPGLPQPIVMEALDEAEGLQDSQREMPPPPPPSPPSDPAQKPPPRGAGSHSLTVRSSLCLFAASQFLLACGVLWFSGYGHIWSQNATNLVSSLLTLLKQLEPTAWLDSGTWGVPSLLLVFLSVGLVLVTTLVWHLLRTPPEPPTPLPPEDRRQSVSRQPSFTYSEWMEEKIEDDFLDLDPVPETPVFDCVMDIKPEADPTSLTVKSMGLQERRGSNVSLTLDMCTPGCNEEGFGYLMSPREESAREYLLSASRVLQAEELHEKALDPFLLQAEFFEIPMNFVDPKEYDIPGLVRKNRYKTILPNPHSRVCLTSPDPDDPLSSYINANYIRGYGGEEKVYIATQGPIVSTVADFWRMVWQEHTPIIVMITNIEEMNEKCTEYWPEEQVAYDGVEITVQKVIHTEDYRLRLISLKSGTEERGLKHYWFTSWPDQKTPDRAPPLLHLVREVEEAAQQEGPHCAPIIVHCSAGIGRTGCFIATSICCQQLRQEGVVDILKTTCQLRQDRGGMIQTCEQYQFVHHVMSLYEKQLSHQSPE
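Material: STEP (striatal-enriched tyrosine phosphatase) enzyme, cell-free | Medium: 50 mM Bis-Tris pH 6.0 with 2.5 mM DTT and 0.005% Tween 20 | Read-out: Percent inhibition scaled to no-enzyme and uninhibited-enzyme controls, plate-pattern corrected | Signal: Fluorescence read at 480 nm ex / 540 nm em | Times: 20 min reaction, room temperature, in the dark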
Scp1 inh: Scp-1 phosphatase inhibitors, primary screen, biochemical, colorimetric, uHTS. AID 493091, 2011. inhibition, % at 20 µM. actives 0.88% (n = 340,000). Recombinant Scp1, phosphopeptide, malachite green phosphate absorbance. Carboxy-terminal domain RNA polymerase II polypeptide A small phosphatase 1 (Homo …;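 active means inhibition above about 50% at 20 µM, limit read from the data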;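 further: plate controls were DMSO wells with enzyme for no effect and wells lacking enzyme for full effect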
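Test system: SCP-1 catalytic domain; Buffer or medium: Acidic Tris acetate buffer with magnesium and detergent; Also added: Phosphorylated 17-residue peptide substrate; Compound: single 20 µM dose, 1% DMSO; Schedule: enzyme reaction 45 min at room temperature, colour 5 min, stabilisation 30 min; Signal: Phosphate-binding colour reagent, absorbance read at 630 nm.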
Scp-1 conf: Scp-1 phosphatase inhibitors, retest, confirmation, biochemical, colorimetric, single concentration; shares compounds with Scp1 inh; actives 61% (n = 2,500); inhibition, % at 20 µM; recombinant SCP-1 catalytic domain, phosphate release, malachite green absorbance;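 further: plate controls were DMSO with enzyme for no effect and buffer wells lacking enzyme for full effect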
MG interference: colorimetric readout interference by compounds, confirmation, artefact control for Scp-1 inhibitor project, biochemical, single concentration. shares compounds with Scp1 inh. Colorimetric interference counterscreen, malachite green absorbance 630 nm. apparent inhibition (interference), % at 20 µM. 2,500 tested, under 10 active. AID 540313, 2011;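 further: compounds added after enzyme reaction finished so only phosphate colour detection is probed; plate controls were DMSO wells with completed Scp-1 reaction for no effect and substrate wells lacking enzyme for full effect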
Scp1 DSF: Scp-1 binding by thermal shift, confirmation, orthogonal assay for Scp-1 inhibitor project, biophysical, differential scanning fluorimetry; actives 25% (n = 1,500); thermal shift relative to vanadate control, % at 40 µM; shares compounds with Scp1 inh; AID 540329, 2011; Recombinant SCP1, Sypro Orange thermal shift Tm;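 active means substances whose mean melting-temperature shift, as a percentage of the reference inhibitor's shift, reaches about 5.3%, limit read from the data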;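 further: 0% = Tm of DMSO wells and 100% = Tm with sodium orthovanadate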
* = called active by the depositor; . = not tested or not shown; ! = a repeat was not active.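 How the source made its calls, unless noted: active means inhibition of at least 30% at 20 µM; inactive means the rest.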

SMILES	LMPTP inh	NadD inh	rCAG RNA binder	STEP block	Scp1 inh	Scp-1 conf	MG interference	Scp1 DSF
N#C/C(=C\c1ccc(OCc2ccccc2)cc1)C(=O)Nc1nc2c(s1)CCN(Cc1ccccc1)C2	5	29	10	0	5	.	.	.
COc1ccc(CNC(=O)C2CCN(S(=O)(=O)c3ccc4nc5c(c(C(=O)O)c4c3)CC(C)CC5)CC2)cc1 (stereo not drawn)	0	4	33	2	-4	.	.	.
CCOc1ccc(CCNC(=O)C2CC(C)=CCC2C(=O)O)cc1OCC (stereo not drawn)	-1	-5	-2	19	87*	58*	-14	-19
Cc1ccc(NC(=O)Cc2ccc(OC(F)F)cc2)c(S(=O)(=O)N2CCOCC2)c1	.	.	3	.	.	.	.	.
C=CCSc1nnc(NC(=O)CSc2nc(CCC)cc(=O)[nH]2)s1	-1	2	15	-2	53*	7	-5	.
CCOC(=O)[C@@]12CN(C(=O)OC(C)(C)C)CC=C1N(Cc1ccc(OC)cc1)C(=O)[C@H]2CC(=O)NCc1ccccc1	.	.	5	.	.	.	.	.
Cn1c(=O)[nH]c(=O)c2c1nc(SCCN1CCCCC1)n2Cc1ccccc1	-2	-2	-6	-2	-1	.	.	.
Nc1[nH]c(C(=O)c2ccccc2)c(-c2ccccc2Cl)c1C(=O)NCCc1c[nH]c2ccccc12	.	.	10	.	.	.	.	.
COc1ccccc1NS(=O)(=O)c1cc(NC(=O)C2CCC2)ccc1N1CCCCC1	3	20	2	8	-7	.	.	.
CC(=O)c1cccc(NC(=O)COc2cc3oc(=O)c(CC(C)O)c(C)c3cc2Cl)c1 (stereo not drawn)	3	-6	7	-1	51*	46*	-13	-20
O=C(NCc1ccc(C(=O)N2CCOCC2)cc1)c1cccc(Br)c1	.	.	1	.	.	.	.	.
Cc1ccccc1/C=C/c1cc[n+](C)cc1	-1	9	2	2	58*	-12	-20	.
N#CC1=C(N)NC(SCC(=O)c2ccc(Br)cc2)=C(C#N)C12CCCCC2	1	5	10	-2	7	.	.	.
CCN(CC)C(=O)[C@H]1C[C@H](CC(=O)NC/C=C(\C)CCC=C(C)C)C(=O)N2CCc3c([nH]c4cc(-c5ccco5)ccc34)[C@]12C	7	27	18	1	1	.	.	.
CC(C)CCC(C(=O)NC(C)c1ccccc1)C(=O)NC(C)c1ccccc1 (stereo not drawn)	52*	-5	-3	10	92*	57*	-21	-29
C=CCn1c(SCC(=O)N2CCOCC2)nc2scc(-c3ccco3)c2c1=O	9	27	.	22	73*	26	-8	.
Cc1cccc(C(=O)Oc2ccc(/C=N/NC(=O)Cc3ccc([N+](=O)[O-])cc3)cc2)c1	0	4	1	-1	52*	36*	-17	4
CCOC(=O)C(=O)Cc1cccnn1	6	10	9	3	75*	44*	-23	12*
C=CCN1C(=O)[C@@H](CC(=O)NCCc2ccccc2OC)[C@]2(C(=O)OCC)CCCCC/C=C/12	.	.	5	.	.	.	.	.
O=C(NNC(=O)c1ccc(NC(=O)c2ccccc2)cc1)Nc1ccccc1	14	-6	4	6	51*	67*	-11	-12
COc1ccc(/C=N/NC(=O)CCn2c3ccccc3c3ccccc32)cc1O	3	8	15	-3	56*	-19	-14	.
COc1ccccc1NC(=O)CNS(=O)(=O)c1ccccc1	-1	1	-2	2	-2	.	.	.
CS(=O)(=O)c1ccc(-c2sc3cc4c(cc3c2C(=O)NN2CCOCC2)OCO4)cc1	-1	24	6	-1	101*	86*	-7	-20
CC(C)C[C@@H]1COc2cccc(N3CCSCC3)c2S(=O)(=O)N1C	.	.	1	.	.	.	.	.
O=C(CSc1nc(-c2ccc(F)cc2)nc2ccc(F)cc12)Nc1cccc(C(=O)O)c1	45	12	18	24	72*	75*	-11	2
SMILES	LMPTP inh	NadD inh	rCAG RNA binder	STEP block	Scp1 inh	Scp-1 conf	MG interference	Scp1 DSF
C=CCNc1nc(NCCCN2CCCC2=O)c2sc(-c3ccccc3)cc2n1	22	3	6	4	.	.	.	.
COc1ccccc1N1C(=N)S/C(=C\c2ccc(-c3ccccc3C(=O)O)o2)C1=O	5	14	4	9	62*	49*	-10	8.3*
CC(=O)c1cccc(NC(=O)Cn2nc(-c3ccc(Cl)cc3)ccc2=O)c1	0	-11	-3	-2	51*	-16	-18	.
COc1ccc(NS(=O)(=O)c2cccc(C(=O)N/N=C(/C)c3ccc(-n4ccnc4)cc3)c2)cc1	10	16	9	5	-10	.	.	.
N#C/C(=C\c1cccc(Cl)c1)C(=O)c1ccccc1	-1	4	2	4	-8	.	.	.
O=C(CSc1nc2sc3c(c2c(=O)n1-c1ccccc1)CCCC3)N/N=C/c1ccccc1C(=O)O	1	12	.	76*	78*	49*	-8	-5
CCOC(=O)[C@]12CCCCC/C=C\1N(CCc1ccc(Cl)cc1)C(=O)[C@H]2CC(=O)NCCCN1CCCC1=O	.	.	1	.	.	.	.	.
CN(C)CC(C)(C)CNS(=O)(=O)c1cccc(Cl)c1Cl	-2	13	-2	-5	70*	12	-22	.
Cc1onc(-c2ccccc2)c1C(=O)Nc1ccc(S(=O)(=O)Nc2nccs2)cc1	0	-3	33	-5	-4	.	.	.
O=C(CSc1nccc(=O)[nH]1)N1N=C2/C(=C/c3ccco3)CCCC2C1c1ccco1 (stereo not drawn)	6	25	27	1	60*	65*	-13	-7
CC(C)(C)OC(=O)CN1C(=O)NC(Cc2c[nH]c3ccccc23)C1=O (stereo not drawn)	-2	0	-2	-1	-1	.	.	.
O=C(Cc1nnc(NC(=O)Nc2ccccc2)s1)NCc1ccccc1	0	3	25	-3	-6	.	.	.
c1ccc2[nH]c(-c3ccnc4ccccc34)nc2c1	-1	3	3	2	100*!	79*	-20	-13
O=c1c2cc3cc(Cl)ccc3nc2ncn1Cc1ccc(Oc2ccccc2)cc1	.	.	8	.	.	.	.	.
N#Cc1c(NC(=O)c2ccco2)sc2c1CCC2	24	-5	15	22	63*	56*	-15	-1
